Measurements reported in ChEMBL document CHEMBL1155641, “Cytotoxic cembrenolides and steroids from the formosan soft coral Sarcophyton crassocaule” (2000).
≈ marks a conversion by molar mass, not a printed value.

Assays:
Format in all cases: functional
Conditions in all cases: read-out: ED50 (the source's name)
HT-29 = assay: Cytotoxicity against human HT29 cells
Outline: (§1)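 Human A549 lung adenocarcinoma and HT-29 colon adenocarcinoma cell lines from the American Type Culture Collection. Cytotoxicity assay run per a previously described procedure.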

KB = assay: Cytotoxicity against human KB cells
Outline: (§2)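 Human KB epidermoid carcinoma and mouse P-388 lymphocytic leukemia cells came from an academic laboratory (University of Illinois at Chicago). Cytotoxicity assay run per a previously described procedure.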

A549 = assay: Cytotoxicity against human A549 cells; outline: as §1
P388 = assay: Cytotoxicity against mouse P388 cells; outline: as §2

Question: What does the source list for C=C1C(=O)O[C@H]2[C@H]1C[C@@H]1O[C@@]1(C)CC/C=C(\C)CC/C=C(\C)[C@@H]2OC(C)=O?
Answer: EC50 (HT-29): 5.67 µg/mL (≈ 15.1 µM); EC50 (KB): 7.39 µg/mL (≈ 19.7 µM); EC50 (A549): 4.66 µg/mL (≈ 12.4 µM); EC50 (P388): 0.38 µg/mL (≈ 1.01 µM)

Question: CC(C)[C@@H](C)CC[C@@H](C)[C@H]1CC[C@H]2[C@@H]3C[C@@H](O)[C@@]4(O)C[C@@H](O)CC[C@]4(C)[C@H]3CC[C@]12C was tested. Which EC50 (HT-29) did it give?
Answer: Its EC50 is 8.35 µg/mL (≈ 19.2 µM).

Question: What about the EC50 (KB) of the same compound?
Answer: Its EC50 is 5.38 µg/mL (≈ 12.4 µM).

Question: What about the EC50 (A549) of the same compound?
Answer: The EC50 was 6.26 µg/mL (≈ 14.4 µM).

Question: What about the EC50 (P388) of the same compound?
Answer: Its EC50 is 0.14 µg/mL (≈ 0.322 µM).

Question: With CC(=O)OC(C)(C)[C@H](C)CC[C@@H](C)[C@H]1CC[C@H]2[C@@H]3C[C@@H](O)[C@@]4(O)C[C@@H](O)CC[C@]4(C)[C@H]3CC[C@]12C as the compound, how does the EC50 (HT-29) read?
Answer: Its EC50 is 4.32 µg/mL (≈ 8.77 µM).

Question: And the EC50 (KB)?
Answer: Its EC50 is 26.8 µg/mL (≈ 54.5 µM).

Question: What about the EC50 (A549) of the same compound?
Answer: Its EC50 is 22.4 µg/mL (≈ 45.5 µM).

Question: And the EC50 (P388)?
Answer: The EC50 was 3.96 µg/mL (≈ 8.04 µM).

Question: For C=C1C(=O)O[C@H]2/C=C(\C)CC[C@H](OC(C)=O)[C@@]3(C)CC[C@H](OO3)/C(C)=C\C[C@@H]12 [DENTICULATOLIDE], which EC50 (HT-29) is on record?
Answer: Its EC50 is 5.78 µg/mL (≈ 14.8 µM).

Question: What about the EC50 (KB) of the same compound?
Answer: Its EC50 is 6.29 µg/mL (≈ 16.1 µM).

Question: What about the EC50 (A549) of the same compound?
Answer: The EC50 was 6.46 µg/mL (≈ 16.5 µM).

Question: What about the EC50 (P388) of the same compound?
Answer: Its EC50 is 0.15 µg/mL (≈ 0.384 µM).

Question: Which results are given for C=C1C(=O)O[C@@H]2C/C(C)=C/CC/C(C)=C/CC[C@]3(C)O[C@H]3C[C@@H]12 [SARCOCRASSOLIDE]?
Answer: EC50 (HT-29): 7.55 µg/mL (≈ 23.9 µM); EC50 (KB): 9.15 µg/mL (≈ 28.9 µM); EC50 (A549): 8.31 µg/mL (≈ 26.3 µM); EC50 (P388): 0.16 µg/mL (≈ 0.506 µM)
